Test results: ChEMBL document CHEMBL1147582, “Approaches towards the stabilization of hemiaminal function at ornithine unit of mulundocandin” (2004)

What was measured:
Type in all cases: functional
[1] = system: Aspergillus fumigatus; assay: Antifungal activity against Aspergillus fumigatus at a concentration of 2 mg/mL in MeOH; Zone: very hazy
Summary of the method: (§1)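 Standard agar-well diffusion on Sabouraud agar bioassay plates, seeded with C. albicans strain IV or A. fumigatus strain AF-1. Read-out is the inhibition zone produced around the well. Zone appearance is scored as hazy, very hazy, hazy diffused or very hazy diffused, and judged against the zone of the parent mulundocandin.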

[2] = system: Candida albicans; assay: Antifungal activity against Candida albicans at a concentration of 5 mg/mL in MeOH; summary of the method: as §1
[3] = system: Candida albicans; assay: Antifungal activity against Candida albicans at a concentration of 1 mg/mL in MeOH; summary of the method: as §1
[4] = system: Aspergillus fumigatus; assay: Antifungal activity against Aspergillus fumigatus at a concentration of 5 mg/mL in MeOH; Zone: hazy diffused; summary of the method: as §1
[5] = system: Candida albicans; assay: Antifungal activity against Candida albicans at an intraperitoneal dose of 20 mg/kg twice a day for 6 days in mice
Summary of the method: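 Swiss mice were infected with C. albicans and treated intraperitoneally at 20 mg/kg ×6, b.i.d. Kidneys were homogenized and the approximate CFU per gm kidney was counted. Comparator groups were the parent compound, fluconazole and untreated infected controls.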

[6] = system: Aspergillus fumigatus; assay: Antifungal activity against Aspergillus fumigatus at a concentration of 2 mg/mL in MeOH; Zone: hazy diffused; summary of the method: as §1
[7] = system: Candida albicans; assay: Antifungal activity against Candida albicans at a concentration of 0.1 mg/mL in MeOH; summary of the method: as §1
[8] = system: Candida albicans; assay: Antifungal activity against Candida albicans at an intraperitoneal dose of 20 mg/kg twice a day for 6 days in mice in experiment 2
Summary of the method: (§2)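 Swiss mice infected with C. albicans; compounds given intraperitoneally at 20 mg/kg, ×6, b.i.d. Kidneys homogenized and colony-forming units counted per gram of kidney (approximate). Untreated infected control group included; fluconazole at the same dose used as standard.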

[9] = system: Candida albicans; assay: Antifungal activity against Candida albicans at a concentration of 1.1 mg/mL in MeOH; summary of the method: as §1
[10] = system: Candida albicans; assay: Antifungal activity against Candida albicans at an intraperitoneal dose of 20 mg/kg twice a day for 6 days in mice in experiment 1; summary of the method: as §2
[11] = system: Aspergillus fumigatus; assay: Antifungal activity against Aspergillus fumigatus at a concentration of 2 mg/mL in MeOH; Zone: very hazy diffused; summary of the method: as §1
[12] = system: Aspergillus fumigatus; assay: Antifungal activity against Aspergillus fumigatus at a concentration of 1.1 mg/mL in MeOH; Zone: hazy diffused; summary of the method: as §1
[13] = system: Candida albicans; assay: Antifungal activity against Candida albicans at a concentration of 1 mg/mL in MeOH; Zone: hazy; summary of the method: as §1
[14] = system: Aspergillus fumigatus; assay: Antifungal activity against Aspergillus fumigatus at a concentration of 1 mg/mL in MeOH; Zone: hazy; summary of the method: as §1
[15] = system: Aspergillus fumigatus; assay: Antifungal activity against Aspergillus fumigatus at a concentration of 5 mg/mL in MeOH; Zone: hazy; summary of the method: as §1
[16] = system: Aspergillus fumigatus; assay: Antifungal activity against Aspergillus fumigatus at a concentration of 2 mg/mL in MeOH; Zone: hazy; summary of the method: as §1
[17] = system: Aspergillus fumigatus; assay: Antifungal activity against Aspergillus fumigatus at a concentration of 5 mg/mL in MeOH; Zone: very hazy diffused; summary of the method: as §1
[18] = system: Candida albicans; assay: Antifungal activity against Candida albicans at a concentration of 2 mg/mL in MeOH; Zone: hazy; summary of the method: as §1
[19] = system: Aspergillus fumigatus; assay: Antifungal activity against Aspergillus fumigatus at a concentration of 2 mg/mL in MeOH; Zone: diffused; summary of the method: as §1

Work on CCC(C)CCCCCCCCCCC(=O)N[C@@H]1C[C@@H](O)C(S(=O)(=O)CC(=O)OC)NC(=O)[C@@H]2[C@@H](O)[C@@H](C)CN2C(=O)C(CO)NC(=O)C([C@@H](O)[C@H](O)c2ccc(O)cc2)NC(=O)[C@@H]2C[C@@H](O)CN2C(=O)C(C(C)O)NC1=O (some centres undefined) yielded a Zone size [1] of 24 mm, a Zone size [2] of 26 mm and a Zone size [3] of 20 mm. It also gave a Zone size [4] of 29 mm.
With CCC(C)CCCCCCCCCCC(=O)N[C@@H]1C[C@@H](O)C(O)NC(=O)[C@@H]2[C@@H](O)[C@@H](C)CN2C(=O)[C@H](CO)NC(=O)[C@H]([C@@H](O)Cc2ccc(O)cc2)NC(=O)[C@@H]2C[C@@H](O)CN2C(=O)[C@H]([C@@H](C)O)NC1=O (some centres undefined) the Zone size [3] was 30 mm, the “Approximate colony formation unit” value [5] was 180000000 (g kidney)-1 and the Zone size [6] was 30 mm.
CCC(C)CCCCCCCCCCC(=O)N[C@@H]1C[C@@H](O)CNC(=O)[C@@H]2[C@@H](O)[C@@H](C)CN2C(=O)[C@H](CO)NC(=O)[C@H]([C@@H](O)C(O)c2ccc(O)cc2)NC(=O)[C@@H]2C[C@@H](O)CN2C(=O)[C@H]([C@@H](C)O)NC1=O (some centres undefined) gave a Zone size [2] of 29 mm, a Zone size [3] of 25 mm and a Zone size [6] of 23 mm. The Zone size [4] was 25 mm.
For CCC(C)CCCCCCCCCCC(=O)N[C@@H]1C[C@@H](O)[C@H](O)NC(=O)[C@@H]2[C@@H](O)[C@@H](C)CN2C(=O)[C@H](CO)NC(=O)[C@H]([C@@H](O)[C@H](O)c2ccc(O)cc2)NC(=O)[C@@H]2C[C@@H](O)CN2C(=O)[C@H]([C@@H](C)O)NC1=O (some centres undefined), the Zone size [7] was 24 mm, the “Approximate colony formation unit” value [8] was 12500000 (g kidney)-1 and the Zone size [9] was 29 mm. For the same compound, the “Approximate colony formation unit” value [10] was 150000000 (g kidney)-1, the Zone size [11] was 35 mm and the Zone size [12] was 29 mm.
CCC(C)CCCCCCCCCCC(=O)N[C@@H]1C[C@@H](O)CNC(=O)[C@@H]2[C@@H](O)[C@@H](C)CN2C(=O)[C@H](CO)NC(=O)[C@H]([C@@H](O)Cc2ccc(O)cc2)NC(=O)[C@@H]2C[C@@H](O)CN2C(=O)[C@H]([C@@H](C)O)NC1=O (some centres undefined) showed a Zone size [2] of 38 mm, a Zone size [13] of 24 mm and a Zone size [14] of 25 mm. For the same compound, the “Approximate colony formation unit” value [5] was 7700000 (g kidney)-1, the Zone size [6] was 30 mm and the Zone size [4] was 35 mm.
CCC(C)CCCCCCCCCCC(=O)N[C@@H]1C[C@H](O)C(C#N)NC(=O)[C@@H]2[C@@H](O)[C@@H](C)CN2C(=O)[C@H](CO)NC(=O)[C@H]([C@@H](O)[C@H](O)c2ccc(O)cc2)NC(=O)[C@@H]2C[C@@H](O)CN2C(=O)[C@H]([C@@H](C)O)NC1=O (some centres undefined) showed a Zone size [2] of 25 mm, a Zone size [3] of 19 mm and a Zone size [6] of 20 mm. The Zone size [4] was 27 mm.
CCC(C)CCCCCCCCCCC(=O)N[C@@H]1C[C@@H](O)[C@H](OCc2ccccc2)NC(=O)[C@@H]2[C@@H](O)[C@@H](C)CN2C(=O)C(CO)NC(=O)C([C@@H](O)Cc2ccc(O)cc2)NC(=O)[C@@H]2C[C@@H](O)CN2C(=O)C(C(C)O)NC1=O (some centres undefined) gave a Zone size [2] of 17 mm, a Zone size [6] of 15 mm and a Zone size [4] of 18 mm.
Compound CCC(C)CCCCCCCCCCC(=O)N[C@@H]1C[C@@H](O)C(OCc2ccccc2)NC(=O)[C@@H]2[C@@H](O)[C@@H](C)CN2C(=O)C(CO)NC(=O)C([C@@H](O)[C@H](O)c2ccc(O)cc2)NC(=O)[C@@H]2C[C@@H](O)CN2C(=O)C(C(C)O)NC1=O (some centres undefined) has a Zone size [2] of 16 mm, a Zone size [15] of 26 mm and a Zone size [16] of 24 mm.
CCC(C)CCCCCCCCCCC(=O)N[C@@H]1C[C@@H](O)C(c2ccc(OC)c(OC)c2)NC(=O)[C@@H]2[C@@H](O)[C@@H](C)CN2C(=O)C(CO)NC(=O)C([C@@H](O)[C@H](O)c2ccc(O)cc2)NC(=O)[C@@H]2C[C@@H](O)CN2C(=O)C(C(C)O)NC1=O (some centres undefined) gave a Zone size [2] of 29 mm, a Zone size [3] of 24 mm and a Zone size [6] of 30 mm. The Zone size [4] was 32 mm.
CCC(C)CCCCCCCCCCC(=O)N[C@@H]1C[C@@H](O)C(OC)NC(=O)[C@@H]2[C@@H](O)[C@@H](C)CN2C(=O)C(CO)NC(=O)C([C@@H](O)[C@H](O)c2ccc(O)cc2)NC(=O)[C@@H]2C[C@@H](O)CN2C(=O)C(C(C)O)NC1=O (some centres undefined) showed a Zone size [17] of 35 mm, a Zone size [2] of 27 mm and a Zone size [18] of 26 mm. For the same compound, the Zone size [3] was 25 mm, the Zone size [19] was 37 mm and the Zone size [16] was 24 mm.
In the case of CCC(C)CCCCCCCCCCC(=O)N[C@@H]1C[C@@H](O)C(CN)NC(=O)[C@@H]2[C@@H](O)[C@@H](C)CN2C(=O)C(CO)NC(=O)C([C@@H](O)[C@H](O)c2ccc(O)cc2)NC(=O)[C@@H]2C[C@@H](O)CN2C(=O)C(C(C)O)NC1=O (some centres undefined), the Zone size [2] is reported as 25 mm, the Zone size [3] is reported as 22 mm and the Zone size [6] is reported as 23 mm. For the same compound, the Zone size [4] was 25 mm.
In the case of OC(Cn1cncn1)(Cn1cncn1)c1ccc(F)cc1F [FLUCONAZOLE], the “Approximate colony formation unit” value [8] is reported as 10000 (g kidney)-1 and the “Approximate colony formation unit” value [10] is reported as 380000 (g kidney)-1.
